In ChEMBL document CHEMBL5046294, “Rational Design, Chemical Syntheses, and Biological Evaluations of Peripherally Selective Mu Opioid Receptor Ligands as Potential Opioid Induced Constipation Treatment” (J Med Chem, 2022):
Activity calls are given as the source filed them.

Tests used:
Mus musculus [1] = test: Antinociceptive activity against sc dosed Swiss Webster mouse model assessed as effect on morphine induced antinociception by measuring tail withdrawal latency from warm water incubated for 5 mins followed by morphine addition measured after 20 mins by warm water tail immersion assay; format: functional; conditions: time 25.0 min
How it was run: (§1)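 Male Swiss Webster mice, 5–8 weeks, 25–35 g, 6 per group. Tail immersed (distal third) in water at 56 ± 0.1 °C. Mice included only with baseline latency 2–4 s. Compound 10 mg/kg s.c.; in the challenge arm it was given 5 min before morphine 10 mg/kg s.c. Latency read 20 min after injection, 10-s cutoff. %MPE = (test − control)/(10 − control) × 100. Dunnett-corrected one-way ANOVA.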

Mus musculus [2] = organism: Mus musculus; test: Selectivity index, ratio of Ki for binding affinity to mouse kappa opioid receptor to Ki for binding affinity to mouse mu opioid receptor
How it was run: (§2)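 Competition binding. Membranes (30 μg protein) from CHO cells with mouse MOR or KOR, or human DOR. Incubated with radioligand and varying test concentrations in TME buffer, pH 7.4, 1.5 h at 30 °C. Filtration harvest. Nonspecific binding defined with 5 μM naltrexone (MOR), U50,488 (KOR) or SNC80 (DOR). IC₅₀ by nonlinear regression, converted to Ki by Cheng-Prusoff. Selectivity ratios taken from these Ki values. At least three independent experiments.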

[3] = Selectivity index, ratio of Ki for binding affinity to human delta opioid receptor to Ki for binding affinity to mouse mu opioid receptor; how it was run: as §2
Mu-type opioid receptor [4] = target: T1, Mu-type opioid receptor (Mus musculus, UniProt P42866); test: Antagonist activity at mouse mu opioid receptor expressed in CHO cell membrane assessed as reduction in DAMGO-induced […]-GTPgammaS binding incubated for 1.5 hrs by liquid scintillation counting method; format: functional, cell membranes
[5] = target: Kappa-type opioid receptor (Mus musculus, UniProt P33534); test: Binding affinity to mouse kappa opioid receptor expressed in CHO cells in presence of U50488 incubated for 1.5 hrs by competitive radioligand binding assay; format: cell-based; how it was run: as §2
[6] = target: Delta-type opioid receptor (Homo sapiens, UniProt P41143); test: Binding affinity to human delta opioid receptor in presence of SNC80 incubated for 1.5 hrs by competitive radioligand binding assay; how it was run: as §2
[7] = target: Mu-type opioid receptor (Mus musculus) (UniProt P42866); test: Antagonist activity at mouse mu opioid receptor expressed in CHO cell membrane assessed as reduction in DAMGO-induced […]-GTPgammaS binding by measuring maximal efficacy incubated for 1.5 hrs by liquid scintillation counting method relative to control; format: functional, cell membranes
How it was run: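 [³⁵S]GTPγS binding. Membranes (10 μg protein) from CHO cells expressing MOR, KOR or DOR. Buffer TME (50 mM Tris, 3 mM MgCl₂, 0.2 mM EGTA, pH 7.4) with 100 mM NaCl, 20 μM GDP and 0.1 nM [³⁵S]GTPγS. Test compound at varying concentrations. Incubation 1.5 h at 30 °C. Nonspecific binding with 20 μM unlabeled GTPγS. Reference full agonist at 3 μM: DAMGO (MOR), U50488H (KOR), SNC80 (DOR). Filtration, then scintillation counting. Duplicates, at least three repeats.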

Mus musculus [8] = test: Antinociceptive activity against Swiss Webster mouse assessed as tail withdrawal latency from warm water by measuring maximum possible effect at 10 mg/kg, sc measured after 20 mins by warm water tail immersion assay; format: functional; how it was run: as §1
Mu-type opioid receptor [9] = target: T1, Mu-type opioid receptor; test: Binding affinity to mouse mu opioid receptor expressed in CHO cells in presence of naltrexone incubated for 1.5 hrs by competitive radioligand binding assay; format: cell-based; how it was run: as §2

Row | Structure (SMILES) | Activity (Mus musculus [1]) | Ratio Ki (Mus musculus [2]) | Ratio Ki [3] | EC50 (Mu-type opioid receptor [4]) [nM] | Ki [5] [nM] | Ki [6] [nM] | Emax [7] [%] | Activity (Mus musculus [8]) | Ki (Mu-type opioid receptor [9]) [nM] | MPE (Mus musculus [8]) [%]
1 | O=C(Cc1cnc[nH]1)N[C@@H]1CC[C@@]2(O)[C@H]3Cc4ccc(O)c5c4[C@@]2(CCN3CC2CC2)[C@H]1O5 | inactive | 6 | 91 | 4.64 | 4.82 | 74.5 | 20.9 | inactive | 0.82 | 
2 | O=C(CCc1cnc[nH]1)N[C@@H]1CC[C@@]2(O)[C@H]3Cc4ccc(O)c5c4[C@@]2(CCN3CC2CC2)[C@H]1O5 | inactive | 3 | 60 | 3.19 | 1.8 | 35.5 | 15.7 | inactive | 0.6 | 
3 | O=C(Cc1cc[nH]n1)N[C@@H]1CC[C@@]2(O)[C@H]3Cc4ccc(O)c5c4[C@@]2(CCN3CC2CC2)[C@H]1O5 | inactive | 26 | 186 | 2.5 | 5.05 | 36.8 | 20.4 |  | 0.2 | 39.3
4 | O=C(CCc1cc[nH]n1)N[C@@H]1CC[C@@]2(O)[C@H]3Cc4ccc(O)c5c4[C@@]2(CCN3CC2CC2)[C@H]1O5 | inactive | 10 | 202 | 2.76 | 2 | 42.2 | 13.2 | inactive | 0.21 | 
5 | O=C(CCc1cn[nH]c1)N[C@H]1CC[C@@]2(O)[C@H]3Cc4ccc(O)c5c4[C@@]2(CCN3CC2CC2)[C@H]1O5 | inactive | 36 | 83 | 12.3 | 39.5 | 91.2 | 14.2 | inactive | 1.09 | 
6 | O=C(Cc1cnc[nH]1)N[C@H]1CC[C@@]2(O)[C@H]3Cc4ccc(O)c5c4[C@@]2(CCN3CC2CC2)[C@H]1O5 | inactive | 3 | 59 | 3.61 | 3.57 | 79.4 | 21 | inactive | 1.34 | 
7 | O=C(Cc1ncc[nH]1)N[C@H]1CC[C@@]2(O)[C@H]3Cc4ccc(O)c5c4[C@@]2(CCN3CC2CC2)[C@H]1O5 |  | 4 | 21 | 1.81 | 3.45 | 17.7 | 19.2 |  | 0.83 | 36.9
8 | O=C(Cc1ncc[nH]1)N[C@@H]1CC[C@@]2(O)[C@H]3Cc4ccc(O)c5c4[C@@]2(CCN3CC2CC2)[C@H]1O5 | inactive | 11 | 188 | 2.07 | 5.17 | 89.8 | 23.5 | inactive | 0.48 | 
9 | O=C(CCc1cn[nH]c1)N[C@@H]1CC[C@@]2(O)[C@H]3Cc4ccc(O)c5c4[C@@]2(CCN3CC2CC2)[C@H]1O5 | inactive | 40 | 322 | 4.28 | 12.3 | 97.8 | 10.7 | inactive | 0.3 | 
10 | O=C(N[C@@H]1CC[C@@]2(O)[C@H]3Cc4ccc(O)c5c4[C@@]2(CCN3CC2CC2)[C@H]1O5)c1cn[nH]c1 | inactive | 4 | 72 | 1.77 | 2.51 | 46.8 | 16.3 | inactive | 0.65 | 
11 | O=C(CCc1ncc[nH]1)N[C@H]1CC[C@@]2(O)[C@H]3Cc4ccc(O)c5c4[C@@]2(CCN3CC2CC2)[C@H]1O5 | inactive | 1 | 6 | 4.26 | 0.79 | 3.94 | 21.7 | inactive | 0.69 | 
